{
  "source": "paper PMC4878412",
  "about": "(Cancer chemotherapy and pharmacology, 2015)",
  "key": {"[1]": {"assay": "In vivo retention of RK-33 in plasma, liver and lungs 48 h after administration", "settings": "mice, 48 h after intraperitoneal injection of 0.80 mg free RK-33", "method_in_brief": "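Female athymic NCr-nu/nu mice (4–5 weeks, three animals) got free test compound 0.8 mg i.p. and were killed at 48 h. Blood was drawn intracardially into heparin tubes and spun at 8000 rpm for 5 min. Liver and lungs were weighed and homogenised in 3 volumes cold PBS. Plasma or homogenate (0.1 mL) was extracted with 1 mL chloroform/isopropanol (1:1), shaken 3 min and centrifuged.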"}, "[2]": {"settings": "free RK-33; no method in this paper, no reference given; cited from earlier work"}, "DDX3": {"tested_on": "DDX3", "settings": "ref [1]; cited from earlier work"}, "[3]": {"settings": "ref [1]; cited from earlier work"}, "[4]": {"settings": "ref [1]; cited from earlier work", "remark": "listed apart in the source"}},
  "data": [
    {"substance": "RK-33", "values": [
      {"measurement": "RK-33 in liver", "setting": "[1]", "result": "< 1", "unit": "µg/mL"},
      {"measurement": "RK-33 in lungs", "setting": "[1]", "result": "< 1", "unit": "µg/mL"},
      {"measurement": "RK-33 in plasma", "setting": "[1]", "result": "< 1", "unit": "µg/mL"},
      {"measurement": "Systemic half-life (t½)", "setting": "[2]", "result": 7.3, "unit": "h"},
      {"measurement": "Inhibition of DDX3 (in words)", "setting": "DDX3", "result": "effectively inhibits"},
      {"measurement": "Cell cycle effect (in words)", "setting": "[3]", "result": "induce G1 arrest"},
      {"measurement": "Toxicity in mice (in words)", "setting": "[4]", "result": "little or no toxicity"}
    ]}
  ]
}
